Experimental data from ChEMBL document CHEMBL3603779, “Identification and Optimization of Benzimidazole Sulfonamides as Orally Bioavailable Sphingosine 1-Phosphate Receptor 1 Antagonists with in Vivo Activity” (J Med Chem, 2015).
Active and inactive are the calls of the source. The calls are words filed in the database; no cut-off is given here.

Legend:
[1] = target: Sphingosine 1-phosphate receptor 1 (Homo sapiens, UniProt P21453); test: Antagonist activity against human S1P1 receptor expressed in human U2OS cells co-expressing GFP assessed as inhibition of S1P-induced receptor translocation; assay type: cell-based
How it was run: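 Cellular S1P1 translocation (internalization) assay with antagonist; EC50 reported as mean of at least three separate determinations ± standard deviation.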

[2] = Intrinsic clearance in human liver microsomes pre-incubated at 37 degC for 5 mins before NADPH addition by LCMS/MS method; assay type: ADME; details: read-out: CLH
[3] = target: Sphingosine 1-phosphate receptor 1 (Mus musculus) (UniProt O08530); test: Antagonist activity against mouse S1P1 receptor expressed in human U2OS cells co-expressing GFP assessed as inhibition of S1P-induced receptor translocation; assay type: cell-based
[4] = Oral bioavailability in Han Wistar rat at 5 to 10 mg/kg by LC-MS/MS method; assay type: ADME, organism-based; details: in vivo
[5] = Clearance in Han Wistar rat at 2 to 4 mg/kg, iv by LC-MS/MS method; assay type: ADME, organism-based; details: in vivo
Cytochrome P450 1A2 = target: T1, Cytochrome P450 1A2 (Homo sapiens, UniProt P05177); test: Induction of CYP1A2 activation in human hepatocytes at 0.2 to 20 uM incubated for 48 hrs using phenacetin substrate; assay type: ADME, cell-based, Hepatocyte
T1 sequence (P05177 whole entry): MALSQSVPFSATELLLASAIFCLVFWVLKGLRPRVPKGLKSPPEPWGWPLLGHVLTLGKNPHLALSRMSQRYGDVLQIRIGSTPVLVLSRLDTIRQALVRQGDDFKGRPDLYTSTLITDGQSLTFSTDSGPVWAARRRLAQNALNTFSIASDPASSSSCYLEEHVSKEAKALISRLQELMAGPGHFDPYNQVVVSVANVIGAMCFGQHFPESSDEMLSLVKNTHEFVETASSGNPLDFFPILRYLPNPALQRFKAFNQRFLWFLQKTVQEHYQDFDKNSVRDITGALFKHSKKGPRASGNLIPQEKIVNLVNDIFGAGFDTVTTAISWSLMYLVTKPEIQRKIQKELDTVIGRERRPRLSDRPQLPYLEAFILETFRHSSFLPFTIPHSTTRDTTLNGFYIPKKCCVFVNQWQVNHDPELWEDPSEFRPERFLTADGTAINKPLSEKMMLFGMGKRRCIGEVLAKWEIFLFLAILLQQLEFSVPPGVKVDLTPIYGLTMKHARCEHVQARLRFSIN
How it was run: (§1)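 Primary human hepatocytes seeded on collagen and cultured in collagen-Matrigel sandwich. On day 3 they are treated for 48 h with DMSO, test compound at varying concentrations, or reference inducer (3-methylcholanthrene for CYP1A2, phenobarbital for CYP2B6, rifampicin for CYP3A4/5). Probe substrates are then added (phenacetin, bupropion, testosterone) and marker metabolites quantified (acetaminophen, hydroxybupropion, 6-β-hydroxytestosterone).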

Cytochrome P450 2B6 = target: T2, Cytochrome P450 2B6 (Homo sapiens, UniProt P20813); test: Induction of CYP2B6 activation in human hepatocytes at 0.2 to 20 uM incubated for 48 hrs using bupropion substrate; assay type: ADME, cell-based, Hepatocyte; how it was run: as §1
T2 sequence (P20813 whole entry): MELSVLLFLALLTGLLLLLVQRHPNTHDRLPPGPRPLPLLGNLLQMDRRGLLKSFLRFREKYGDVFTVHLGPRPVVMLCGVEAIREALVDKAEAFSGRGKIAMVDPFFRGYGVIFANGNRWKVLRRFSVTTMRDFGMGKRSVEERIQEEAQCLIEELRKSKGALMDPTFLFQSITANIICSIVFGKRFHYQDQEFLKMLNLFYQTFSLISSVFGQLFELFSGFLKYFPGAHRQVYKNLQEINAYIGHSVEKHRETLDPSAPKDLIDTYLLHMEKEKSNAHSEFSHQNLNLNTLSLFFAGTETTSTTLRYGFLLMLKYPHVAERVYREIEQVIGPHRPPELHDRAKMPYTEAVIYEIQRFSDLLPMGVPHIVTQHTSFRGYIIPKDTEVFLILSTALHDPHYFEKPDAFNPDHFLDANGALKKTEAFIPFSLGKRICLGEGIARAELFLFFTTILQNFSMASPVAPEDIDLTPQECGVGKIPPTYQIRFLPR

Cytochrome P450 3A4 = Cytochrome P450 3A4 (Homo sapiens, UniProt P08684); test: Induction of CYP3A4 activation in human hepatocytes at 0.2 to 20 uM incubated for 48 hrs using testosterone substrate; assay type: ADME, cell-based, Hepatocyte; how it was run: as §1
Cytochrome P450 3A5 [6] = target: T3, Cytochrome P450 3A5 (Homo sapiens, UniProt P20815); test: Induction of CYP3A5 activation in human hepatocytes at 0.2 to 20 uM incubated for 48 hrs using testosterone substrate; assay type: ADME, cell-based, Hepatocyte; how it was run: as §1
Cytochrome P450 3A5 [7] = target: T3, Cytochrome P450 3A5; test: Induction of CYP3A5 activation in human hepatocytes at 2 uM incubated for 48 hrs using testosterone substrate; assay type: ADME, cell-based, Hepatocyte; how it was run: as §1

T3 sequence (P20815 whole entry): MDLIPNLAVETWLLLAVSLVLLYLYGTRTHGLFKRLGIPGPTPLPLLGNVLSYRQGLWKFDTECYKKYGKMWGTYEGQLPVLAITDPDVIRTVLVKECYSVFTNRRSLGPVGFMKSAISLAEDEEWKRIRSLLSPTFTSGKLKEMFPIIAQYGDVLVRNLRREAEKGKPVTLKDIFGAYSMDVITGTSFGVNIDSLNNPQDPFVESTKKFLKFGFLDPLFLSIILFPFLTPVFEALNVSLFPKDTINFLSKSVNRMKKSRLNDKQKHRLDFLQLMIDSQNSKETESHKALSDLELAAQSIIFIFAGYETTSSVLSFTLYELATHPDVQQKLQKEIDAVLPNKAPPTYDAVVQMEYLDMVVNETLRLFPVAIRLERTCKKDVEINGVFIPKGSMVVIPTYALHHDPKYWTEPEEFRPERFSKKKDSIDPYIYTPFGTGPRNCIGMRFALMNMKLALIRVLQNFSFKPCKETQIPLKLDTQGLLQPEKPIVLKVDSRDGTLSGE
Sequence of Sphingosine 1-phosphate receptor 1 (Mus musculus) (O08530 whole entry): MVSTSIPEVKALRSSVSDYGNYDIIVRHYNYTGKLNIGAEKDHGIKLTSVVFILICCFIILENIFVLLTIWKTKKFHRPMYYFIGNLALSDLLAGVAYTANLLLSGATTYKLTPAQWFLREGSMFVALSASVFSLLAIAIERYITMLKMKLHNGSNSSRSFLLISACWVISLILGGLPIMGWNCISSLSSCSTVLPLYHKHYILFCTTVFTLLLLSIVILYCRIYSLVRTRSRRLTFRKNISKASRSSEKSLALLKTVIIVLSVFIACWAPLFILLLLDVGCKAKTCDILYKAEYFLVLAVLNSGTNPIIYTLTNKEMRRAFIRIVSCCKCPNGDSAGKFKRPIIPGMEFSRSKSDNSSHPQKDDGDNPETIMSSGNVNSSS
Sequence of Sphingosine 1-phosphate receptor 1 (P21453 whole entry): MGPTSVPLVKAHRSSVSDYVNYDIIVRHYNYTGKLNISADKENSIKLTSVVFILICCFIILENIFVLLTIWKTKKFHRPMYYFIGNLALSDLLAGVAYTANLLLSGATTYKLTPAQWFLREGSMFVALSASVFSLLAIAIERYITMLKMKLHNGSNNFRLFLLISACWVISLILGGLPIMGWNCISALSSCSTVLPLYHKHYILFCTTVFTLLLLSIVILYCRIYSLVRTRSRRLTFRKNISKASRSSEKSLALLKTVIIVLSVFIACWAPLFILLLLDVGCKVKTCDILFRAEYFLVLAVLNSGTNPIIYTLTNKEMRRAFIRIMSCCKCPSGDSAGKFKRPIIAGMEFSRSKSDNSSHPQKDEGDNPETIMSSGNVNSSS
Sequence of Cytochrome P450 3A4 (P08684 whole entry): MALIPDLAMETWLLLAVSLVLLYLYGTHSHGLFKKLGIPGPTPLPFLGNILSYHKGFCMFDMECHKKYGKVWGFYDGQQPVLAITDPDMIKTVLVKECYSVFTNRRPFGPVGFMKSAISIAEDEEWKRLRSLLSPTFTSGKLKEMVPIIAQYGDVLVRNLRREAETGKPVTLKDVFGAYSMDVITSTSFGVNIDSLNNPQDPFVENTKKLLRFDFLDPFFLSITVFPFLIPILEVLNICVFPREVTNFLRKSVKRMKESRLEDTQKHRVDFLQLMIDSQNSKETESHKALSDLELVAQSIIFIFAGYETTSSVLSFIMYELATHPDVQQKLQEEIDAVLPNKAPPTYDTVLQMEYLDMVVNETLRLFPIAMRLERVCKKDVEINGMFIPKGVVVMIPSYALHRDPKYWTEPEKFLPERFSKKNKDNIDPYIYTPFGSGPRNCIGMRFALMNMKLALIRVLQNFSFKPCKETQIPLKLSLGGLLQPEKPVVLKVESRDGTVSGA

EC50 [1]: 5 nM
microsomal CLint [2]: > 100 µL/min/mg
inhibition [3]: Active
bioavailability [4]: 43%
clearance [5]: 33 mL/min/kg
Activity (Cytochrome P450 1A2): Not Active
Activity (Cytochrome P450 2B6): Not Active
Activity (Cytochrome P450 3A4): Dose-dependent effect
Activity (Cytochrome P450 3A5 [6]): Dose-dependent effect
Activity (Cytochrome P450 3A5 [7]): Active
Structure (SMILES): CCn1c([C@@H](C)NS(=O)(=O)c2ccc(Cl)cc2)nc2ccc(C(F)(F)F)cc21
